Screens: PubChem, several laboratories
STAT1 blocker = inhibitors of IFN-gamma induced STAT1 signaling | AID 920 | NIH 3T3 STAT1-luciferase reporter, luminescence | inhibition, % at 5.5 µM | actives 0.35% (n = 200,000);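 active means inhibition above a set limit, the mean inhibition across all tested compounds plus 3 SD, cut at about 34% in these data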;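 further: 0% = IFN-gamma with DMSO and 100% = IFN-gamma with 300 µM nifuroxazide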
STAT1 activator = activators of IFN-gamma induced STAT1 signaling | activation (% of control), % at 5.5 µM | actives 2.6% (n = 200,000) | NIH 3T3 STAT1-luciferase reporter, luminescence; 100% = IFN-gamma alone, no compound;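 active means activation above the screen-wide mean activation plus 3 SD, cut at about 130% in these data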;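 further: raw ratio to IFN-gamma control signal so 100% means no change and 0% no light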
APP 5'UTR act = activates APP 5'UTR luciferase reporter. actives 1% (n = 190,000). activation, % at 2 µM. SH-SY5Y APP 5'UTR luciferase reporter, luminescence; zero percent = DMSO vehicle wells;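 active means activation above a set limit, based on mean plus 3 SD of controls, cut at about 140% in these data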
NF-kB neuron act = NF-kB expression increase, human neuronal cells; NF-kB reporter expression; hits give high values; fold change at 12.5 µM; actives 1.6% (n = 190,000); AID 1239; in the data active means fold change above about 3.3
STAT3 activator = STAT3 signaling activation; activation (% of control), % at 5.6 µM; actives 0.91% (n = 190,000); U3A cells, IL-6 STAT3-luciferase reporter, luminescence; 100% = signal with IL-6 EC80 alone; AID 871;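 active means activation above the screen-wide mean of compound activation plus 3 SD, cut at about 130% in these data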;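 further: 0% = background luminescence of wells with medium and substrate only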
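Material: STAT3-luciferase reporter U3A cells; Probe or stimulus: IL-6 (33 ng/mL); Incubation: compound pre-incubation 1 h before IL-6, then 6 h stimulation at 37 °C; Technique: luminescence from STAT3-driven luciferase reporter; Evaluation: % activation versus median of IL-6-stimulated wells; Controls: IL-6-only high control.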
STAT3 blocker = STAT3 signaling inhibition; inhibition, % at 5.5 µM; U3A cells, IL-6 STAT3-luciferase reporter, luminescence; host cell line lacks STAT1; AID 862; actives 0.89% (n = 190,000);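 active means inhibition above the mean inhibition across all screened compounds plus 3 SD, cut at about 44% in these data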;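 further: 0% = DMSO only wells and 100% = 100 µM nifuroxazide control wells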
* marks the source's active call; other numbers are inactive results; · = not tested or not shown. Shown are actives, neighbours in structure and some others; about 4.9% of the full set was active somewhere.

SMILES | STAT1 blocker | STAT1 activator | APP 5'UTR act | NF-kB neuron act | STAT3 activator | STAT3 blocker
Cc1[nH]c2ccccc2c1/C=N/NC(=O)CCC(=O)Nc1ccccc1 | -2.7 | 100.5 | 15.6 | 0.92 | 115.3 | -14.2
Cc1ccc(/C(N)=N/OC(=O)Cc2cccs2)cc1 | -55.1 | 149.6* | 107.5 | 2.72 | 99.3 | 12.1
CC[n+]1c(/C=C2\C=C(C)CC(C)(C)C2)sc2ccccc21 | 25.6 | 76.9 | -11.2 | 1.42 | 59.8 | 50.0*
CCOc1c(Cl)cc(C(=O)Nc2ccccc2C(=O)O)cc1Cl | -21.3 | 119.5 | -6.1 | 3.96* | 123.8 | -21.2
COc1ccc(CNC(=O)/C(C#N)=C2\N=C(NC(=O)c3cccs3)c3ccccc32)cc1 | -6.5 | 105.8 | -5.0 | 0.47 | 93.3 | 10.2
c1ccc(-c2nnc(-c3cccc(-c4nnc(-c5ccccc5)o4)c3)o2)cc1 | -3.4 | 105.8 | -4.3 | · | 101.6 | 0.3
NS(=O)(=O)c1ccc(CCNC(=O)NC2(C(F)(F)F)Oc3ccccc3O2)cc1 | -18.1 | 116.6 | -24.7 | 3.85* | 102.8 | 0.3
FC(F)(F)c1ccc(Oc2ccc3cc(Br)ccc3c2)nc1 | -0.9 | 100.8 | 0.9 | 1.15 | 93.8 | 9.6
Cc1cccc(NC(=O)Nc2cccc(F)c2)n1 | -26.8 | 124.6 | 20.2 | 2.47 | 99.6 | 5.8
Nc1ccc2nc(-c3ccccc3)[nH]c2c1 | -34.3 | 130.7* | 57.3 | 1.24 | 108.5 | -9.4
O=[N+]([O-])c1ccc2sc(SCc3nc4ccccn4c3Br)nc2c1 | 4.7 | 95.7 | 19.1 | 0.95 | 109.9 | -8.1
O=C(CSc1nc2ccccc2[nH]1)N1CCCCC1 | -32.7 | 130.2* | 44.2 | 2.23 | 94.1 | 9.8
COc1ccc(-n2c(-c3ccc(Br)cc3)c[n+]3c2CCc2ccccc2-3)cc1 | 24.6 | 77.7 | 2.4 | 0.8 | 39.4 | 71.6*
O=C(O)/C=C/C(=O)N1CCN(c2cccc(Cl)c2)CC1 | -1.9 | 100.4 | 1.2 | 1.11 | 88.1 | 15.5
Brc1c(CSc2nc3ccccc3s2)nc2ncccn12 | -36.0 | 132.8* | 68.3 | 4.54* | 101.0 | -5.8
CC(=O)c1sc(-c2ccc(Cl)cc2)nc1C | -38.6 | 133.4* | 36.1 | 1.41 | 92.1 | 18.5
Cc1ccc(Cl)c2c1NC(=O)C2(O)CC(=O)c1ccccc1O (configuration not stated) | 4.8 | 95.6 | -1.9 | 1.03 | 133.1* | -34.2
COc1ccc2c(c1)CCc1c(C(=O)NCC(C)C)noc1-2 | -26.4 | 122.1 | 177.9* | 6.27* | 76.1 | 33.7
COc1ccc(OCC(=O)Nc2ccc(NC(=O)c3cccs3)c(OC)c2)cc1 | 0.4 | 99.5 | 8.1 | 1.25 | 89.8 | 14.8
Cc1nc2cc(NC(=O)N3c4ccccc4CC3C)ccc2o1 (configuration not stated) | -52.8 | 146.2* | 95.0 | 1.43 | 118.3 | -18.4
Clc1ccc(OCc2nnc(-c3ccccc3Br)o2)c(Cl)c1 | -29.2 | 126.4 | 50.9 | 4.05* | 100.6 | 2.1
Cc1ccc(NC(=O)c2cc(N3C(=O)C=CC3=O)ccc2Cl)cc1C | -23.4 | 120.7 | -45.3 | 1.28 | 101.1 | 2.6
COC(=O)C(C)Sc1nc2c([nH]c3ccccc32)c(=O)n1C (configuration not stated) | 7.2 | 92.3 | 52.9 | 0.84 | 133.1* | -31.7
CCOC(=O)c1cc2c(nc1C)-c1cc(Cl)cc(Cl)c1OC2O (configuration not stated) | -9.4 | 107.3 | 21.8 | 1.03 | 92.2 | 11.6
O=C(Nc1nccs1)c1cncc(Br)c1 | -48.4 | 142.9* | 42.7 | 0.94 | 118.0 | -12.3
SMILES | STAT1 blocker | STAT1 activator | APP 5'UTR act | NF-kB neuron act | STAT3 activator | STAT3 blocker
Cc1ccccc1Nc1c(F)c(F)c(F)c(F)c1C(=O)O | -0.7 | 98.7 | 20.5 | 1.07 | 99.2 | 7.3
CCCN1C(=O)/C(=C/c2ccccc2OCc2ccc(C(=O)O)cc2)NC1=S | -7.9 | 107.7 | -14.6 | · | 102.3 | 3.5
O=C(/C=C/N1CCOCC1)c1coc2ccccc12 | -39.6 | 136.0* | 49.3 | 2.43 | 95.8 | 8.9
COc1ccc(NC(=O)c2ccco2)c([N+](=O)[O-])c1 | -41.5 | 137.8* | 48.9 | 2.55 | 91.9 | 4.8
CC(=O)c1cn(CC(=O)NCc2cccnc2)c2ccccc12 | 7.4 | 93.2 | -7.5 | 1.09 | 94.3 | 10.2
Cc1c(-c2ccccn2)c(=O)[nH]n1-c1ccc(F)cc1 | -5.1 | 104.9 | 124.8 | 3.81* | 84.2 | 25.8
O=c1c2cc(NC(=S)NCc3ccccn3)ccc2nc2n1CCCCC2 | -3.0 | 100.4 | 10.9 | 1.15 | 98.1 | 4.1
c1cncc(-c2csc(NCc3ccco3)n2)c1 | -14.7 | 110.0 | 3.0 | 1.48 | 91.9 | 9.7
CNC(=S)N1N=C(c2ccc(C)cc2)CC1c1ccc(Br)cc1 (configuration not stated) | -11.3 | 110.4 | 30.7 | 3.43* | 94.7 | 11.7
Cc1cccc(-c2noc(-c3ccc(Cl)cc3[N+](=O)[O-])n2)c1 | -9.8 | 108.7 | 177.6* | 5.34* | 114.7 | -20.5
O=C(Oc1ccc2cc(Br)ccc2c1)N1CCCCCC1 | -35.2 | 131.4* | 68.1 | 2.31 | 104.4 | -2.8
O=C(Nc1nc(-c2ccc(Cl)cc2)cs1)C1CCCO1 (configuration not stated) | -33.4 | 130.8* | 36.2 | 2.46 | 92.5 | 16.0
COC(=O)c1sccc1Oc1c(Cl)cccc1[N+](=O)[O-] | -7.6 | 107.4 | 9.5 | 1.05 | 103.8 | 4.2
Nc1ccc2nc(-c3ccc(N)c(Cl)c3)[nH]c2c1 | -49.2 | 132.0* | 59.2 | 1.39 | 72.1 | 34.7
Cc1cc(Br)ccc1OCC(=O)NNC(=O)c1cnccn1 | -0.2 | 100.2 | -3.8 | 0.86 | 80.5 | 26.2
O=C(O)c1ccc(/C=N/Nc2ccc(F)cc2F)cc1 | -16.5 | 114.8 | 169.6* | 12.4* | 117.7 | -19.1
COc1nc(-c2ccccc2)nc(C)c1CC(=O)O | -0.2 | 98.8 | -9.0 | 1.03 | 103.7 | 1.0
O=C(Nc1ccc(C(F)(F)F)cc1)c1cnc(N2CCN(c3ccccn3)CC2)c2ccccc12 | -1.1 | 100.0 | 19.0 | 1.42 | 128.0 | -33.4
CCOCc1nnc(NC(=O)c2cc(OC)c(OC)cc2[N+](=O)[O-])s1 | -3.0 | 101.8 | 27.1 | 1.27 | 98.6 | 8.5
CCOc1cccc2c1OC(c1cc(OC)c(OC)c(OC)c1)N1N=C(c3ccc(C)o3)CC21 (configuration not stated) | 11.8 | 89.4 | 137.2* | 0.82 | 104.2 | -2.7
Cn1cccc1-c1cc(C(=O)N2CCc3c([nH]c4ccccc34)C2c2ccccn2)[nH]n1 (configuration not stated) | 27.2 | 73.3 | -9.8 | 0.66 | 92.6 | 11.0
N#CC1=C2C=CC=CN2CC1=O | -48.6 | 144.5* | 24.6 | 1.06 | 111.7 | -10.8
Fc1ccc(-c2nnc(-c3ccc(Cl)cc3)o2)cc1 | -38.2 | 135.0* | 37.3 | 4.2* | 81.6 | 23.3
CC(C)C(=O)Nc1cccc(-c2nc3ccccc3c(=O)o2)c1 | 14.0 | 93.0 | -1.2 | 0.95 | 84.0 | 20.5
Cc1cc(N)n2ncc(-c3ccccc3)c2n1 | -54.7 | 150.4* | 86.1 | 3.06 | 121.6 | -16.5
Nc1cccc(-c2cn3cc(C(F)(F)F)cc(Cl)c3n2)c1 | -32.9 | 129.6* | · | 6.79* | 108.1 | -4.0
Cc1cc(F)ccc1S(=O)(=O)Nc1ccccc1C(=O)NCc1cccnc1 | 1.9 | 96.0 | -1.0 | 1.05 | 100.8 | 0.6
